Reference: ChEMBL document CHEMBL1132448, “Enantiospecific synthesis of 3-fluoromethyl-, 3-hydroxymethyl-, and 3-chloromethyl-1,2,3,4-tetrahydroisoquinolines as selective inhibitors of phenylethanolamine N-methyltransferase versus the alpha(2)-adrenoceptor” (J Med Chem, 1999)

Experiments:
[1] = Ratio of binding affinity of PNMT to alpha-2 receptors.
[2] = molecular target: T1, Phenylethanolamine N-methyltransferase (Bos taurus, UniProt P10938); test: In vitro inhibition of PNMT (Phenylethanolamine N-Methyltransferase).
T1 sequence (P10938 whole entry): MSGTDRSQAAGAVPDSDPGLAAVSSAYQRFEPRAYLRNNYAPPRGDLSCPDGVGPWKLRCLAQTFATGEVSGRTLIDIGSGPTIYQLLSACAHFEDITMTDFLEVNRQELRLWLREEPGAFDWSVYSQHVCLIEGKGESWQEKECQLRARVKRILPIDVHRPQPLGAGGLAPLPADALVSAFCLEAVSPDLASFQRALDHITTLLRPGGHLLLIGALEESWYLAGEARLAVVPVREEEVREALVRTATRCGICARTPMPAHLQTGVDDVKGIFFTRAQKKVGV

[3] = molecular target: T2, Adrenergic receptor alpha-2 (Rattus norvegicus, UniProt P22086+P19328+P22909); test: In vitro inhibition of [3H]clonidine binding at the alpha-2 adrenergic receptor.; assay type: protein assay
T2 sequence (P22086 whole entry): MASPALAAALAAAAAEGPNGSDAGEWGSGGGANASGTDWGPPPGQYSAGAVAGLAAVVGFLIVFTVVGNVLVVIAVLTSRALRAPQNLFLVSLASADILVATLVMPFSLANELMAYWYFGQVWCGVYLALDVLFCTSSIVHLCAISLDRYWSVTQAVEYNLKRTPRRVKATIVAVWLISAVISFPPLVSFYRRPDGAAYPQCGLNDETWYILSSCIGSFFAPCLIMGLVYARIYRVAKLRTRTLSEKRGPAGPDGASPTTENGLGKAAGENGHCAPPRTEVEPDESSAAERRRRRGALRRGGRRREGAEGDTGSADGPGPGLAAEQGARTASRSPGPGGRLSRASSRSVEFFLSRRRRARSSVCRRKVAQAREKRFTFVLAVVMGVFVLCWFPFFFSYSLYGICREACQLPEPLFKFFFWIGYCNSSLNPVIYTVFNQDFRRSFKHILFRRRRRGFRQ
T2 sequence (P19328 whole entry): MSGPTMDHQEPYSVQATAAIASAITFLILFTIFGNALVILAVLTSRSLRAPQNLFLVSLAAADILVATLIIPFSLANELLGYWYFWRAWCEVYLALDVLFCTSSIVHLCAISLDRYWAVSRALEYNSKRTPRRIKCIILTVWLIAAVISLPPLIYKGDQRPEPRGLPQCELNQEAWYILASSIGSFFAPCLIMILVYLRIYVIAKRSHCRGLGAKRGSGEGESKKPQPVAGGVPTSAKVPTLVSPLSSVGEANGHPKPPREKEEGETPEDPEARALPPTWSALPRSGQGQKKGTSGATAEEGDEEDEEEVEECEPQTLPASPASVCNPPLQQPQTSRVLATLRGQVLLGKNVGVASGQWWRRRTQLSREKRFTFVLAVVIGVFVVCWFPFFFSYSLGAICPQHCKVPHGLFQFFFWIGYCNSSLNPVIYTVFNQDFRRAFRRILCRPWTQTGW
T2 sequence (P22909 whole entry): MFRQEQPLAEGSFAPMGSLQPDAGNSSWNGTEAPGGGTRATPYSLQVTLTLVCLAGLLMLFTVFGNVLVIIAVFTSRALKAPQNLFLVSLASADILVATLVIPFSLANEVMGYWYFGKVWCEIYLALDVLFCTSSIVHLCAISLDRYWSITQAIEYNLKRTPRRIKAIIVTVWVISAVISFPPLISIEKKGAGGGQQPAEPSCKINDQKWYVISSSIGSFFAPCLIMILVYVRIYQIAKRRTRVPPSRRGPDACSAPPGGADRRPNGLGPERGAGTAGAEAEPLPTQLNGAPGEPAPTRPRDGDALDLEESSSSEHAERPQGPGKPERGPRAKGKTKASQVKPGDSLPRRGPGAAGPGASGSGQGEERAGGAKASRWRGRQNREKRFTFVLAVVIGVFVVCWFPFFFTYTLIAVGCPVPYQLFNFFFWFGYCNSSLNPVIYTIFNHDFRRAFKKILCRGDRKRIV
How it was run: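 Membranes from male Sprague-Dawley rat cortex, homogenized and washed in 50 mM Tris/HCl pH 7.7. Incubated with [3H]clonidine (final 2.0 nM) and various inhibitor concentrations, 1 mL final volume, 25 °C for 30 min. Terminated by vacuum filtration on GF/B filters and counted. Nonspecific binding defined with 2 µM phentolamine. IC50 by log-probit analysis; Ki = IC50/(1 + [clonidine]/KD).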

For NS(=O)(=O)c1ccc2c(c1)CNC(CF)C2 (centres undefined), the Selectivity [1] was 1000.
For FC[C@@H]1Cc2ccc(Br)cc2CN1, the Selectivity [1] was 36, the Ki [2] was 470 nM and the Ki [3] was 17000 nM.
Work on OC[C@H]1Cc2ccc(Br)cc2CN1 yielded a Selectivity [1] of 3.2, a Ki [2] of 380 nM and a Ki [3] of 1200 nM.
O=S(=O)(Nc1ccc(Cl)cc1)c1ccc2c(c1)CN[C@@H](CF)C2 gave a Selectivity [1] of 350, a Ki [2] of 280 nM and a Ki [3] of 97000 nM.
O=[N+]([O-])c1ccc2c(c1)CN[C@H](CCl)C2 showed a Selectivity [1] of 410, a Ki [2] of 660 nM and a Ki [3] of 270000 nM.
In the case of Clc1ccc2c(c1Cl)CNCC2, the Selectivity [1] is reported as 0.095.
Molecule OC[C@H]1Cc2ccccc2CN1 has a Selectivity [1] of 7.9.
Work on FC[C@H]1Cc2ccc(Br)cc2CN1 yielded a Selectivity [1] of 6.1, a Ki [2] of 510 nM and a Ki [3] of 3100 nM.
O=[N+]([O-])c1ccc2c(c1)CN[C@@H](CCl)C2 gave a Selectivity [1] of 210, a Ki [2] of 470 nM and a Ki [3] of 100000 nM.
For c1ccc2c(c1)CCNC2, the Selectivity [1] was 0.35.
In the case of O=S(=O)(Nc1ccc(Cl)cc1)c1ccc2c(c1)CN[C@H](CF)C2, the Selectivity [1] is reported as 53, the Ki [2] is reported as 1900 nM and the Ki [3] is reported as 101000 nM.
Molecule O=[N+]([O-])c1ccc2c(c1)CNC(CF)C2 (centres undefined) has a Selectivity [1] of 140.
For O=[N+]([O-])c1ccc2c(c1)CN[C@H](CF)C2, the Selectivity [1] was 160, the Ki [2] was 880 nM and the Ki [3] was 140000 nM.
C[C@@H]1Cc2ccc([N+](=O)[O-])cc2CN1 gave a Selectivity [1] of 76, a Ki [2] of 250 nM and a Ki [3] of 19000 nM.
Molecule OC[C@@H]1Cc2ccc(Br)cc2CN1 has a Selectivity [1] of 2, a Ki [2] of 480 nM and a Ki [3] of 970 nM.
For FCC1Cc2ccc(Br)cc2CN1 (centres undefined), the Selectivity [1] was 10.
In the case of O=S(=O)(Nc1ccc(Cl)cc1)c1ccc2c(c1)CNC(CF)C2 (centres undefined), the Selectivity [1] is reported as 220.
Molecule ClC[C@@H]1Cc2ccccc2CN1 has a Selectivity [1] of 0.55, a Ki [2] of 12000 nM and a Ki [3] of 6600 nM.
CCC1Cc2ccccc2CN1 (centres undefined) gave a Selectivity [1] of 0.028.
Work on ClC[C@H]1Cc2ccccc2CN1 yielded a Selectivity [1] of 0.66, a Ki [2] of 3500 nM and a Ki [3] of 2300 nM.
Work on OC[C@@H]1Cc2ccccc2CN1 yielded a Selectivity [1] of 1.1.
In the case of N#Cc1ccc2c(c1)CN[C@@H](CF)C2, the Selectivity [1] is reported as 370, the Ki [2] is reported as 970 nM and the Ki [3] is reported as 360000 nM.
C[C@H]1Cc2ccc([N+](=O)[O-])cc2CN1 showed a Selectivity [1] of 41, a Ki [2] of 1300 nM and a Ki [3] of 53000 nM.
In the case of FC[C@@H]1Cc2ccccc2CN1, the Selectivity [1] is reported as 3.7, the Ki [2] is reported as 9900 nM and the Ki [3] is reported as 37000 nM.
In the case of FCC1Cc2ccccc2CN1 (centres undefined), the Selectivity [1] is reported as 2.5.
OCC1Cc2ccccc2CN1 (centres undefined) gave a Selectivity [1] of 6.
For N#Cc1ccc2c(c1)CNC(CF)C2 (centres undefined), the Selectivity [1] was 420.
Molecule N#Cc1ccc2c(c1)CN[C@H](CF)C2 has a Selectivity [1] of 170, a Ki [2] of 3500 nM and a Ki [3] of 580000 nM.
C[C@@H]1Cc2ccccc2CN1 showed a Selectivity [1] of 0.49, a Ki [2] of 1000 nM and a Ki [3] of 490 nM.
CC1Cc2ccccc2CN1 (centres undefined) gave a Selectivity [1] of 0.36.
Work on NS(=O)(=O)c1ccc2c(c1)CNC(CO)C2 (centres undefined) yielded a Selectivity [1] of 4100.
Molecule C[C@H]1Cc2ccccc2CN1 has a Selectivity [1] of 0.15, a Ki [2] of 38000 nM and a Ki [3] of 5700 nM.
In the case of O=[N+]([O-])c1ccc2c(c1)CN[C@@H](CF)C2, the Selectivity [1] is reported as 90, the Ki [2] is reported as 520 nM and the Ki [3] is reported as 47000 nM.
In the case of FC[C@H]1Cc2ccccc2CN1, the Selectivity [1] is reported as 4.2, the Ki [2] is reported as 690 nM and the Ki [3] is reported as 2900 nM.
